Measurements: ChEMBL document CHEMBL1122045, “Synthesis and pharmacological evaluation of reduced diastereoisomeric and quaternary ammonium derivatives of calcium antagonistic (methylenedioxy)indenes on the isolated rat aorta” (J Med Chem, 1982)

Legend:
Rattus norvegicus [1] = species on record: Rattus norvegicus; test: Evaluated for its potency (IC 50) against potassium Chloride (KCl) (at a dose level of 40 mM) induced aortic contractions in male Sprague-Dawley rats.; assay type: functional; conditions: Aorta
In short: (§1)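 Thoracic aorta segments (2.5 cm) from male Sprague–Dawley rats (250–300 g) were equilibrated 1–1.5 h, then contracted with NE 1×10^-7 M or KCl 40 mM, final bath levels. Compound was added in rising concentrations, up to 30 min per step. Tension was taken as % of pre-drug control, fatigue-adjusted. Per-tissue probit transform with linear regression gave IC50.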

Rattus norvegicus [2] = species on record: Rattus norvegicus; test: Evaluated for its potency against norepinephrine (NE) (at a dose level of 10 E-7 M) induced aortic contractions in male Sprague-Dawley rats.; assay type: functional; conditions: Aorta; in short: as §1

| IC50 (Rattus norvegicus [1]) | IC50 (Rattus norvegicus [2]) | SMILES |
| --- | --- | --- |
| 20.3 µM | 74.1 µM | CCCCC1=Cc2cc3c(cc2C1N(C)C)OCO3 (stereo not given) |
| 169 µM | 128 µM | CCCCC1=Cc2cc3c(cc2C1[N+](C)(C)C)OCO3 (stereo not given) |
| 21.4 µM | 78.2 µM | CCCC1=Cc2cc3c(cc2C1N(C)C)OCO3 (stereo not given) |
| 547 µM | 382 µM | CCCC1=Cc2cc3c(cc2C1[N+](C)(C)C)OCO3 (stereo not given) |
| 175 µM | 281 µM | CCCC[C@@H]1Cc2cc3c(cc2[C@@H]1[N+](C)(C)C)OCO3 |
| 871 µM | 1020 µM | CCC[C@@H]1Cc2cc3c(cc2[C@@H]1[N+](C)(C)C)OCO3 |

| SMILES | IC50 (Rattus norvegicus [1]) | IC50 (Rattus norvegicus [2]) |
| --- | --- | --- |
| CCCC[C@@H]1Cc2cc3c(cc2[C@H]1N(C)C)OCO3 | 31.1 µM | 151 µM |
| CCC[C@@H]1Cc2cc3c(cc2[C@@H]1N(C)C)OCO3 | 30 µM | 59.4 µM |
| CCCC[C@@H]1Cc2cc3c(cc2[C@@H]1N(C)C)OCO3 | 17.4 µM | 37.9 µM |
| CCC[C@@H]1Cc2cc3c(cc2[C@H]1N(C)C)OCO3 | 98.9 µM | 383 µM |
